Measured values reported in ChEMBL document CHEMBL2384998, “Modular, efficient synthesis of asymmetrically substituted piperazine scaffolds as potent calcium channel blockers” (Bioorg Med Chem Lett, 2013).

Experiments:
[1] = species on record: Rattus norvegicus; test: Selectivity ratio of IC50 for rat cardiac Cav1.2 L-type channel to IC50 for rat brain Cav2.2 N-type channel
[2] = biological target: Voltage-dependent N-type calcium channel subunit alpha-1B (Rattus norvegicus, UniProt Q02294); test: Inhibition of rat brain Cav2.2 N-type channel expressed in HEK cells after 20 mins by FLIPR assay; assay type: cell-based, HEK293
Chain of Voltage-dependent N-type calcium channel subunit alpha-1B (Q02294 whole entry): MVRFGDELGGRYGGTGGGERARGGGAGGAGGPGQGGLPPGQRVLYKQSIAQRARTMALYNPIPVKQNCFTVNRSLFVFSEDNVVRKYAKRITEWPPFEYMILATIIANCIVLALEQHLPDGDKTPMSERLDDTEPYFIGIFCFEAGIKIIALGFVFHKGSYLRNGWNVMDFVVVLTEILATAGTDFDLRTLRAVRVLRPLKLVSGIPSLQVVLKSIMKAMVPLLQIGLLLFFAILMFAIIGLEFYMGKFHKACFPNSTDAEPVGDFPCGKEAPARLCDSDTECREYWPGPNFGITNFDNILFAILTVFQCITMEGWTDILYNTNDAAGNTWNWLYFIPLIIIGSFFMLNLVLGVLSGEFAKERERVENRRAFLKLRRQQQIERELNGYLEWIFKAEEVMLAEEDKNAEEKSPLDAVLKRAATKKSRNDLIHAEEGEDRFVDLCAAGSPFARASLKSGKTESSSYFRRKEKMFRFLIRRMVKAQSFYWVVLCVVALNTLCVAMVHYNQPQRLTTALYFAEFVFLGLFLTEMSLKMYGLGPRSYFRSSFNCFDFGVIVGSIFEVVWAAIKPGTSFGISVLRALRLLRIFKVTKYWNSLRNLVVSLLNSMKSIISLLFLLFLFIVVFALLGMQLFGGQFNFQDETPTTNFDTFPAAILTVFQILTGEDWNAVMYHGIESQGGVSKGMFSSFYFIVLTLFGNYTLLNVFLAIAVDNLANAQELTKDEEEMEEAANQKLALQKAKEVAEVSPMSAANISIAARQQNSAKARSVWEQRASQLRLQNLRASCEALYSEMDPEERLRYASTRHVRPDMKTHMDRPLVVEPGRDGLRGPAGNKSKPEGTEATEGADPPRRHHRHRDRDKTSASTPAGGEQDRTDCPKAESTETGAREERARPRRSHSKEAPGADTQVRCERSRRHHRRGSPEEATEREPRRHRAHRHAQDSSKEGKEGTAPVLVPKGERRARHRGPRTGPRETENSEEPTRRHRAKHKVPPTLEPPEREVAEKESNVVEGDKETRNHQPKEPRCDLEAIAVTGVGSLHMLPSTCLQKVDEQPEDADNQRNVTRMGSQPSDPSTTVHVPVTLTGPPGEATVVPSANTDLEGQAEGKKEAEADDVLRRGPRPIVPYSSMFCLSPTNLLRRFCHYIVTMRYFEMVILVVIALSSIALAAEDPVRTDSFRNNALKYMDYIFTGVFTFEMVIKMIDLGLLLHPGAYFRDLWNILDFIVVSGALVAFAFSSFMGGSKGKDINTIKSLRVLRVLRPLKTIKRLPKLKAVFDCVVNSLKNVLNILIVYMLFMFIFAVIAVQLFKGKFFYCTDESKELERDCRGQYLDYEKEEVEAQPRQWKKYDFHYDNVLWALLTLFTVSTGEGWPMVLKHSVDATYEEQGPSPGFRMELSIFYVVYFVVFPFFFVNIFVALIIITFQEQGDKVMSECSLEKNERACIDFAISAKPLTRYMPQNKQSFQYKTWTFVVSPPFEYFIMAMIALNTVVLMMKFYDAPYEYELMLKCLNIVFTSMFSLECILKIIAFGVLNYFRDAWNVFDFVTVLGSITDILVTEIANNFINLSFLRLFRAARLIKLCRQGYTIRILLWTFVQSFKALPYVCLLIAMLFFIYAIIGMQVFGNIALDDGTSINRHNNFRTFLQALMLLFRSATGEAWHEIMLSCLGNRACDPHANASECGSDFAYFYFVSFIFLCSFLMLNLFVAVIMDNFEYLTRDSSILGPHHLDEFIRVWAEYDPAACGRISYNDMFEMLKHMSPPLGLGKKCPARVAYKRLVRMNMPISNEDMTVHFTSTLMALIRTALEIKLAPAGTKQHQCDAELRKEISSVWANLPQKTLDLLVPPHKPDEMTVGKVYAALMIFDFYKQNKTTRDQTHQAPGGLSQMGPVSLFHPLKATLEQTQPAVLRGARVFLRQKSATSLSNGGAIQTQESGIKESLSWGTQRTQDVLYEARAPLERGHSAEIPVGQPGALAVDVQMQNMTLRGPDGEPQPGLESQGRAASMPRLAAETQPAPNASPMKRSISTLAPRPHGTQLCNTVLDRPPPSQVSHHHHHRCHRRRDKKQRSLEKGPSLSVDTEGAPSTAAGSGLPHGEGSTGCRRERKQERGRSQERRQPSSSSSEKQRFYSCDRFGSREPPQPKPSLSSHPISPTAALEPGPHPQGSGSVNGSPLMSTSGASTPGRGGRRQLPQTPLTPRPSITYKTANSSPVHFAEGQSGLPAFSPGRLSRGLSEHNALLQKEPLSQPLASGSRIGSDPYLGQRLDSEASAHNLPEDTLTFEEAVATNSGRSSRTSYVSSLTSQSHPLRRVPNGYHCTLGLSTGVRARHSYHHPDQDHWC
How it was run: (§1)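 Fluorescence Ca²⁺ influx read by FLIPR with the Ca²⁺ indicator dye Fluo-4. Each compound was tested as an 8-point concentration-response profile spanning 0.003–10 μM, giving IC50. Membrane potential and channel state were set by changing the external potassium ion concentration.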

[3] = biological target: Voltage-dependent L-type calcium channel subunit alpha-1C (Rattus norvegicus, UniProt P22002); test: Inhibition of rat cardiac Cav1.2 L-type channel expressed in HEK cells after 20 mins by FLIPR assay; assay type: cell-based, HEK293
Chain of Voltage-dependent L-type calcium channel subunit alpha-1C (P22002 whole entry): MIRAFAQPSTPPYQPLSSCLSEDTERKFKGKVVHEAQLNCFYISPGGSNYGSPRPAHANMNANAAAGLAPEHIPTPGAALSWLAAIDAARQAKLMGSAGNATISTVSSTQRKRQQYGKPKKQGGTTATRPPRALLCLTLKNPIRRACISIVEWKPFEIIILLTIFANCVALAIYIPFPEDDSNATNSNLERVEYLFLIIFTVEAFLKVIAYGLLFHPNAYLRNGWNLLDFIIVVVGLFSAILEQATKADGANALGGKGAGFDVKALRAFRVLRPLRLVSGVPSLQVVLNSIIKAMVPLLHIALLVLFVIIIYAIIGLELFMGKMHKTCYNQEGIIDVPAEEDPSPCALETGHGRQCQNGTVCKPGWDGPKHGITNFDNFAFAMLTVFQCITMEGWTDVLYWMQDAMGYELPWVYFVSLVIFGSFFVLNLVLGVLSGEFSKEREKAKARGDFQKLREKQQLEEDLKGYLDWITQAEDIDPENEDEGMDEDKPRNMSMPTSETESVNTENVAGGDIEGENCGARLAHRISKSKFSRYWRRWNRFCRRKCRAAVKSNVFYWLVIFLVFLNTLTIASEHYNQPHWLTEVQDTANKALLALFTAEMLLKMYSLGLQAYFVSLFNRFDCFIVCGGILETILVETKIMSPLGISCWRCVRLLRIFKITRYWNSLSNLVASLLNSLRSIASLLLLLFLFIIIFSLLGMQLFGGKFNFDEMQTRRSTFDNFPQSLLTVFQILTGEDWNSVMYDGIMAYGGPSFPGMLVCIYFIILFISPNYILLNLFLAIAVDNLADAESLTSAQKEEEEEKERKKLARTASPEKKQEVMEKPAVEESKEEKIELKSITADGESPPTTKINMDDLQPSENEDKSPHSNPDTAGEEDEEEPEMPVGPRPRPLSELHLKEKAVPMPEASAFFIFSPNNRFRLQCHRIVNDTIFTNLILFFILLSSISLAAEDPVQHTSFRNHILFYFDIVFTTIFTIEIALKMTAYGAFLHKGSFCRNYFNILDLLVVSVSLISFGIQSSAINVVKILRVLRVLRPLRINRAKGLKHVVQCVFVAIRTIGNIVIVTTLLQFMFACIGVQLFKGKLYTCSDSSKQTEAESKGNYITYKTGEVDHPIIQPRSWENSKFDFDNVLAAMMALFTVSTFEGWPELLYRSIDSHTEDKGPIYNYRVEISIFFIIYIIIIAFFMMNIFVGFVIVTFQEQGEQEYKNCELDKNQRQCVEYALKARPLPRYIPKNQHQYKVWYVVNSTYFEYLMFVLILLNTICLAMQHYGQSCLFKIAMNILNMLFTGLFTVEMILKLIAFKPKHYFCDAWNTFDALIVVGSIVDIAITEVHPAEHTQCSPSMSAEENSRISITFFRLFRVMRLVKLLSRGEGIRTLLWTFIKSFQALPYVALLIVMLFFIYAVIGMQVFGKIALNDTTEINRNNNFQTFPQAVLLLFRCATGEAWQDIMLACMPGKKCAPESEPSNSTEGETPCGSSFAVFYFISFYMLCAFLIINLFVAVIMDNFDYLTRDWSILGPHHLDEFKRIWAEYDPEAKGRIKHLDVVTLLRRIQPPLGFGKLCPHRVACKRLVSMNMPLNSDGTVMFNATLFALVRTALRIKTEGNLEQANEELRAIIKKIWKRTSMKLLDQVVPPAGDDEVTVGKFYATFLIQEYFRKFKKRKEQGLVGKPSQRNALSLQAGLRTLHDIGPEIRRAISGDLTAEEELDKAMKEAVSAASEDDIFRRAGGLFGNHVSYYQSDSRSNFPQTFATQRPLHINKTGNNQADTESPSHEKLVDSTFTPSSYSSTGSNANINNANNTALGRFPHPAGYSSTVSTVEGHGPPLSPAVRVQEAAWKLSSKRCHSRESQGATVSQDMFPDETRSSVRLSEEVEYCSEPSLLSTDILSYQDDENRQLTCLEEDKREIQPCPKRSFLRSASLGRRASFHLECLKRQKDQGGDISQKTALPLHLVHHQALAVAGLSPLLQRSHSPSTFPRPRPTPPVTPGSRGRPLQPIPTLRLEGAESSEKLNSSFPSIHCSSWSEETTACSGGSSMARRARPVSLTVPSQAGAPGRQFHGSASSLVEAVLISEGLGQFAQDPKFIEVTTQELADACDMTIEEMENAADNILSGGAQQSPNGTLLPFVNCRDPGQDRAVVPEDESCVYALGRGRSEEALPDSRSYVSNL
How it was run: as §1

SMILES | Ratio IC50 [1] | IC50 [2] [µM] | IC50 [3] [µM]
C[C@@H]1CN(C(c2ccccc2)c2ccccc2)[C@H](CCCCO[Si](C)(C)C(C)(C)C)CN1 (relative stereo) | 1.4 | 1.07 | 1.53
C[C@@H]1CN(Cc2ccccc2)[C@H](Cc2ccccc2)CN1S(=O)(=O)c1ccc(C(F)(F)F)cc1 (relative stereo) | 1 | 10 | 10
C[C@@H]1CN(Cc2ccc(F)cc2)[C@H](Cc2ccccc2)CN1S(=O)(=O)c1ccc(C(F)(F)F)cc1 (relative stereo) | 1 | 10 | 10
C[C@@H]1CN(C(c2ccccc2)c2ccccc2)[C@H](CCCCO[Si](C)(C)C(C)(C)C)CN1S(=O)(=O)c1ccc(C(F)(F)F)cc1 (relative stereo) | 1 | 10 | 10
C[C@@H]1CN(C(c2ccccc2)c2ccccc2)[C@H](Cc2ccccc2)CN1 | 0.4 | 4.34 | 1.78
C[C@@H]1CN(Cc2ccccc2)[C@H](Cc2ccccc2)CN1 (relative stereo) | 1 | 10 | 10
Cc1ccc(S(=O)(=O)N2C[C@@H](CCCO[Si](C)(C)C(C)(C)C)N(C(c3ccccc3)c3ccccc3)C[C@H]2C)cc1 (relative stereo) | 2 | 2.6 | 5.1
C[C@@H]1CN(Cc2ccc(F)cc2)[C@H](Cc2ccccc2)CN1 (relative stereo) | 1.2 | 8.37 | 10
C[C@@H]1CN(C(c2ccccc2)c2ccccc2)[C@H](CCCCO)CN1 (relative stereo) | 6 | 0.85 | 5.4
CCCCCCCCC[C@@H]1CN[C@H](C)CN1Cc1ccccc1 (relative stereo) | 0.6 | 10 | 5.6
C[C@@H]1CN(Cc2ccccc2)[C@H](CCCCO[Si](C)(C)C(C)(C)C)CN1 (relative stereo) | 0.7 | 4.85 | 3.34
C[C@@H]1CN(Cc2ccc(F)cc2)[C@H](Cc2ccccc2)CN1C(=O)C(c1ccccc1)c1ccccc1 (relative stereo) | – | 10 | –
C[C@@H]1CN(Cc2ccccc2)[C@H](CCCCO)CN1 (relative stereo) | – | 9.6 | 10
Cc1ccc(S(=O)(=O)N2C[C@@H](CCCCO[Si](C)(C)C(C)(C)C)N(C(c3ccccc3)c3ccccc3)C[C@H]2C)cc1 (relative stereo) | 1.7 | 4.7 | 8.2
CCCCC[C@@H]1CN[C@H](C)CN1C(c1ccccc1)c1ccccc1 (relative stereo) | 0.7 | 2.4 | 1.78
CCCCC[C@@H]1CN[C@H](C)CN1Cc1ccccc1 (relative stereo) | 0.9 | 9.84 | 9.23
C[C@@H]1CN(C(c2ccccc2)c2ccccc2)[C@H](CCCO[Si](C)(C)C(C)(C)C)CN1 (relative stereo) | 0.7 | 10 | 6.8
